Test results reported in ChEMBL document CHEMBL1135734, “Side-chain lactam-bridge conformational constraints differentiate the activities of salmon and human calcitonins and reveal a new design concept for potent calcitonin analogues” (J Med Chem, 2002).
Positions of bridges follow the written chain, without caps; N, C: chain ends. Non-standard residues stand in square brackets, D forms with d. Residues, ends and D or L forms follow the SMILES beside them. Nle = CCCC[C@H](N)C(=O)O; Orn = NCCC[C@H](N)C(=O)O

What was measured:
Calcitonin receptor [1] = molecular target: T1, Calcitonin receptor (Rattus norvegicus, UniProt P32214); test: Displacement of [125I]-salmon calcitonin (sCT) from calcitonin receptor of rat brain
T1 sequence (P32214 whole entry): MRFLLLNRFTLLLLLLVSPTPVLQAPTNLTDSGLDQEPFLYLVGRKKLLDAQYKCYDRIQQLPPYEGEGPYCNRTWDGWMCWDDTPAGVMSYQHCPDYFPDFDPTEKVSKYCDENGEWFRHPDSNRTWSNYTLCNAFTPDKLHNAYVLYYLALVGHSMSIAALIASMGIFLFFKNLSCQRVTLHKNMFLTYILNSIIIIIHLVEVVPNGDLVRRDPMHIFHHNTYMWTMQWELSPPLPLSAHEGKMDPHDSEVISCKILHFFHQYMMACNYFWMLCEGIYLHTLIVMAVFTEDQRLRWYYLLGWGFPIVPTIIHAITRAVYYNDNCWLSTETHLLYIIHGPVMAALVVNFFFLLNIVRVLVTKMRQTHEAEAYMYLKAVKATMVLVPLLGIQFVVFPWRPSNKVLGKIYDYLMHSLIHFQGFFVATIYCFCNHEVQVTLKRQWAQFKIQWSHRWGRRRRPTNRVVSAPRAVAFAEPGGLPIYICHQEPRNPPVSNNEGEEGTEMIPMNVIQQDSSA
Procedure, shortened: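 Male Sprague–Dawley rat (250–350 g) brain membranes (~0.63 mg protein/tube) were shaken on ice for 30 min with 10 pM final [125I-Tyr22]sCT and competitor in 50 mM Tris-HCl pH 7.4 with 34 μM bacitracin. Tubes were centrifuged and the pellets washed, SDS-solubilized and scintillation counted. Nonspecific binding was taken with 1 μM sCT. IC50 came from probit analysis, and relative affinity set sCT = 100%.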

Calcitonin receptor [2] = molecular target: T2, Calcitonin receptor (Homo sapiens, UniProt P30988); test: Inhibition of [125I]-salmon calcitonin (sCT) binding to human calcitonin receptor I1 expressed in HEK293 cells; type: cell-based; conditions: hek293
T2 sequence (P30988 whole entry): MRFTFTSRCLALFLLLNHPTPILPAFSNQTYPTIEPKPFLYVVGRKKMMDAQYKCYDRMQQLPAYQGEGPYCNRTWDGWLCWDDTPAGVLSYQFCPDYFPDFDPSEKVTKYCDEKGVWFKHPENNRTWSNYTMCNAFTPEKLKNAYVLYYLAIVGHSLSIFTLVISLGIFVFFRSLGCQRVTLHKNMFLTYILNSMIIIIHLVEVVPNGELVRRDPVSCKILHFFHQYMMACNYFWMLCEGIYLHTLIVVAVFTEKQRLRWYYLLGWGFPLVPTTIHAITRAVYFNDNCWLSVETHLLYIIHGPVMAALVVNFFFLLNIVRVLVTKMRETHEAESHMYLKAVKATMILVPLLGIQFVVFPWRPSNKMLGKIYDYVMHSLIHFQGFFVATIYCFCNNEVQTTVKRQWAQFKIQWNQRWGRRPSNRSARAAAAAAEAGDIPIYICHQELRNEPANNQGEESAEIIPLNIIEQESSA

Row | IC50 (Calcitonin receptor [1]) [nM] | Ki (Calcitonin receptor [2]) [nM] | SMILES
1 | 5.39 | 0.56 | CCCC[C@H](NC(=O)[C@H](CS)NC(=O)[C@@H](NC(=O)[C@H](CO)NC(=O)[C@H](CC(C)C)NC(=O)[C@H](CC(N)=O)NC(=O)CNC(=O)[C@@H](N)CS)[C@@H](C)O)C(=O)N[C@@H](CC(C)C)C(=O)NCC(=O)N[C@H](C(=O)N[C@@H](Cc1ccccc1)C(=O)N[C@H](C(=O)N[C@@H](CCC(N)=O)C(=O)N[C@@H](CC(=O)O)C(=O)N[C@@H](Cc1ccccc1)C(=O)N[C@H]1CC(=O)NCCC[C@@H](C(=O)N[C@@H](Cc2ccc(O)cc2)C(=O)N2CCC[C@H]2C(=O)N[C@@H](CCC(N)=O)C(=O)N[C@H](C(=O)N[C@@H](C)C(=O)N[C@H](C(=O)NCC(=O)N[C@H](C(=O)NCC(=O)N[C@@H](C)C(=O)N2CCC[C@H]2C(N)=O)C(C)C)[C@@H](C)CC)[C@@H](C)O)NC(=O)[C@H](Cc2c[nH]cn2)NC(=O)[C@H](Cc2ccccc2)NC(=O)[C@H](CCCCN)NC1=O)[C@@H](C)O)[C@@H](C)O (H-CGNLSTC[Nle]LGTFTQDFDKFH[Orn]YPQTAIGVGAP-NH2; lactam 17-21)
2 | > 5000 | > 2500 | CC[C@H](C)[C@H](NC(=O)[C@H](C)NC(=O)[C@@H](NC(=O)[C@H](CCC(N)=O)NC(=O)[C@@H]1CCCN1C(=O)[C@H](Cc1ccccc1)NC(=O)[C@@H](NC(=O)[C@H](Cc1cnc[nH]1)NC(=O)CNC(=O)[C@@H]1CCCN1C(=O)[C@H](CC(N)=O)NC(=O)[C@H](Cc1ccccc1)NC(=O)[C@H](CC(=O)O)NC(=O)[C@H](CCC(N)=O)NC(=O)[C@@H](NC(=O)[C@H](Cc1ccc(O)cc1)NC(=O)[C@@H](NC(=O)CNC(=O)[C@H](CC(C)C)NC(=O)[C@H](CCSC)NC(=O)[C@@H]1CSSC[C@H](N)C(=O)NCC(=O)N[C@@H](CC(N)=O)C(=O)N[C@@H](CC(C)C)C(=O)N[C@@H](CO)C(=O)N[C@@H]([C@@H](C)O)C(=O)N1)[C@@H](C)O)[C@@H](C)O)[C@@H](C)O)[C@@H](C)O)C(=O)NCC(=O)N[C@H](C(=O)NCC(=O)N[C@@H](C)C(=O)N1CCC[C@H]1C(N)=O)C(C)C (H-CGNLSTCMLGTYTQDFNPGHTFPQTAIGVGAP-NH2; disulfide 1-7)
3 | > 5000 | 400 | CC[C@H](C)[C@H](NC(=O)[C@H](C)NC(=O)[C@@H](NC(=O)[C@H](CCC(N)=O)NC(=O)[C@@H]1CCCN1C(=O)[C@H](Cc1ccccc1)NC(=O)[C@@H](NC(=O)[C@H](Cc1c[nH]cn1)NC(=O)[C@@H]1CCCN1C(=O)[C@H](CCCCN)NC(=O)[C@H](CC(N)=O)NC(=O)[C@H](Cc1ccccc1)NC(=O)[C@H](CC(=O)O)NC(=O)[C@H](CCC(N)=O)NC(=O)[C@@H](NC(=O)[C@H](Cc1ccc(O)cc1)NC(=O)[C@@H](NC(=O)CNC(=O)[C@H](CC(C)C)NC(=O)[C@H](CCSC)NC(=O)[C@@H]1CSSC[C@H](N)C(=O)NCC(=O)N[C@@H](CC(N)=O)C(=O)N[C@@H](CC(C)C)C(=O)N[C@@H](CO)C(=O)N[C@@H]([C@@H](C)O)C(=O)N1)[C@@H](C)O)[C@@H](C)O)[C@@H](C)O)[C@@H](C)O)C(=O)NCC(=O)N[C@H](C(=O)NCC(=O)N[C@@H](C)C(=O)N1CCC[C@H]1C(N)=O)C(C)C (H-CGNLSTCMLGTYTQDFNKPHTFPQTAIGVGAP-NH2; disulfide 1-7)
4 | > 5000 | 2570 | CC[C@H](C)[C@H](NC(=O)[C@H](C)NC(=O)[C@@H](NC(=O)[C@H](CCC(N)=O)NC(=O)[C@@H]1CCCN1C(=O)[C@H](Cc1ccccc1)NC(=O)[C@@H](NC(=O)[C@H](Cc1c[nH]cn1)NC(=O)[C@H](CCCCN)NC(=O)[C@@H]1CCCN1C(=O)[C@H](CC(N)=O)NC(=O)[C@H](Cc1ccccc1)NC(=O)[C@H](CC(=O)O)NC(=O)[C@H](CCC(N)=O)NC(=O)[C@@H](NC(=O)[C@H](Cc1ccc(O)cc1)NC(=O)[C@@H](NC(=O)CNC(=O)[C@H](CC(C)C)NC(=O)[C@H](CCSC)NC(=O)[C@@H]1CSSC[C@H](N)C(=O)NCC(=O)N[C@@H](CC(N)=O)C(=O)N[C@@H](CC(C)C)C(=O)N[C@@H](CO)C(=O)N[C@@H]([C@@H](C)O)C(=O)N1)[C@@H](C)O)[C@@H](C)O)[C@@H](C)O)[C@@H](C)O)C(=O)NCC(=O)N[C@H](C(=O)NCC(=O)N[C@@H](C)C(=O)N1CCC[C@H]1C(N)=O)C(C)C (H-CGNLSTCMLGTYTQDFNPKHTFPQTAIGVGAP-NH2; disulfide 1-7)
5 | 1910 | 1230 | CC[C@H](C)[C@H](NC(=O)[C@H](C)NC(=O)[C@@H](NC(=O)[C@H](CCC(N)=O)NC(=O)[C@@H]1CCCN1C(=O)[C@H](Cc1ccccc1)NC(=O)[C@@H](NC(=O)[C@H](Cc1cnc[nH]1)NC(=O)[C@H](Cc1ccccc1)NC(=O)[C@@H]1CCCN1C(=O)[C@H](CC(N)=O)NC(=O)[C@H](Cc1ccccc1)NC(=O)[C@H](CC(=O)O)NC(=O)[C@H](CCC(N)=O)NC(=O)[C@@H](NC(=O)[C@H](Cc1ccc(O)cc1)NC(=O)[C@@H](NC(=O)CNC(=O)[C@H](CC(C)C)NC(=O)[C@H](CCSC)NC(=O)[C@@H]1CSSC[C@H](N)C(=O)NCC(=O)N[C@@H](CC(N)=O)C(=O)N[C@@H](CC(C)C)C(=O)N[C@@H](CO)C(=O)N[C@@H]([C@@H](C)O)C(=O)N1)[C@@H](C)O)[C@@H](C)O)[C@@H](C)O)[C@@H](C)O)C(=O)NCC(=O)N[C@H](C(=O)NCC(=O)N[C@@H](C)C(=O)N1CCC[C@H]1C(N)=O)C(C)C (H-CGNLSTCMLGTYTQDFNPFHTFPQTAIGVGAP-NH2; disulfide 1-7)
6 | 173 |  | CC[C@H](C)[C@H](NC(=O)[C@H](C)NC(=O)[C@@H](NC(=O)[C@H](CCC(N)=O)NC(=O)[C@@H]1CCCN1C(=O)[C@H](Cc1ccccc1)NC(=O)[C@@H]1CCCNC(=O)C[C@H](NC(=O)[C@H](Cc2ccccc2)NC(=O)[C@H](CC(=O)O)NC(=O)[C@H](CCC(N)=O)NC(=O)[C@@H](NC(=O)[C@H](Cc2ccc(O)cc2)NC(=O)[C@@H](NC(=O)CNC(=O)[C@H](CC(C)C)NC(=O)[C@H](CCSC)NC(=O)[C@H](CS)NC(=O)[C@@H](NC(=O)[C@H](CO)NC(=O)[C@H](CC(C)C)NC(=O)[C@H](CC(N)=O)NC(=O)CNC(=O)[C@@H](N)CS)[C@@H](C)O)[C@@H](C)O)[C@@H](C)O)C(=O)N[C@@H](CCCCN)C(=O)N[C@@H](Cc2ccccc2)C(=O)N[C@@H](Cc2c[nH]cn2)C(=O)N1)[C@@H](C)O)C(=O)NCC(=O)N[C@H](C(=O)NCC(=O)N[C@@H](C)C(=O)N1CCC[C@H]1C(N)=O)C(C)C (H-CGNLSTCMLGTYTQDFDKFH[Orn]FPQTAIGVGAP-NH2; lactam 17-21)

Row | SMILES | IC50 (Calcitonin receptor [1]) [nM] | Ki (Calcitonin receptor [2]) [nM]
7 | CC(C)C[C@H](NC(=O)[C@H](CCCCN)NC(=O)CNC(=O)[C@H](CC(C)C)NC(=O)[C@@H](NC(=O)[C@H](CS)NC(=O)[C@@H](NC(=O)[C@H](CO)NC(=O)[C@H](CC(C)C)NC(=O)[C@H](CC(N)=O)NC(=O)[C@H](CO)NC(=O)[C@@H](N)CS)[C@@H](C)O)C(C)C)C(=O)N[C@@H](CO)C(=O)N[C@@H](CCC(N)=O)C(=O)N[C@@H](CCC(=O)O)C(=O)N[C@@H](CC(C)C)C(=O)N[C@H]1CC(=O)NCCCC[C@@H](C(=O)N[C@@H](Cc2ccc(O)cc2)C(=O)N2CCC[C@H]2C(=O)N[C@@H](CCCN=C(N)N)C(=O)N[C@H](C(=O)N[C@@H](CC(N)=O)C(=O)N[C@H](C(=O)NCC(=O)N[C@@H](CO)C(=O)NCC(=O)N[C@H](C(=O)N2CCC[C@H]2C(N)=O)[C@@H](C)O)[C@@H](C)O)[C@@H](C)O)NC(=O)[C@H](Cc2c[nH]cn2)NC(=O)[C@H](CC(C)C)NC(=O)[C@H](CCCCN)NC1=O (H-CSNLSTCVLGKLSQELDKLHKYPRTNTGSGTP-NH2; lactam 17-21) | 0.18 | 0.05
8 | CC[C@H](C)[C@H](NC(=O)[C@H](C)NC(=O)[C@@H](NC(=O)[C@H](CCC(N)=O)NC(=O)[C@@H]1CCCN1C(=O)[C@H](Cc1ccccc1)NC(=O)[C@@H](NC(=O)[C@H](Cc1c[nH]cn1)NC(=O)[C@H](Cc1ccccc1)NC(=O)[C@H](CCCCN)NC(=O)[C@H](CC(N)=O)NC(=O)[C@H](Cc1ccccc1)NC(=O)[C@H](CC(=O)O)NC(=O)[C@H](CCC(N)=O)NC(=O)[C@@H](NC(=O)[C@H](Cc1ccc(O)cc1)NC(=O)[C@@H](NC(=O)CNC(=O)[C@H](CC(C)C)NC(=O)[C@H](CCSC)NC(=O)[C@@H]1CSSC[C@H](N)C(=O)NCC(=O)N[C@@H](CC(N)=O)C(=O)N[C@@H](CC(C)C)C(=O)N[C@@H](CO)C(=O)N[C@@H]([C@@H](C)O)C(=O)N1)[C@@H](C)O)[C@@H](C)O)[C@@H](C)O)[C@@H](C)O)C(=O)NCC(=O)N[C@H](C(=O)NCC(=O)N[C@@H](C)C(=O)N1CCC[C@H]1C(N)=O)C(C)C | 2450 | 
